High-throughput results from PubChem BioAssay.
Shown are actives, neighbours in structure and some others; about 3.6% of the full set was active somewhere.
PAFAH2 FP inh: inhibitors of human PAFAH2; Q99487; recombinant PAFAH2, FP-rhodamine activity probe, fluorescence polarization; inhibition, % at 3.39 µM; actives 0.99% (n = 340,000);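 active means inhibition above the mean over all tested compounds plus 3 SD, cut at about 30% in these data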;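 further: inhibitors block probe labeling of enzyme so polarization drops; 0% = enzyme with DMSO and 100% = wells lacking PAFAH2 protein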
PAFAH1B3 FP inh: PAFAH1B3 (human) inhibition; recombinant PAFAH1B3, FP-rhodamine probe, fluorescence polarization; inhibition, % at 3.39 µM; actives 0.28% (n = 340,000); AID 492972;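 active means inhibition above the screen-wide average of all tested compounds plus 3 SD, cut at about 25% in these data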;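 further: 0% = enzyme with DMSO only and 100% = wells lacking PAFAH1B3 protein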
Target sequence (Q15102 whole entry, looked up): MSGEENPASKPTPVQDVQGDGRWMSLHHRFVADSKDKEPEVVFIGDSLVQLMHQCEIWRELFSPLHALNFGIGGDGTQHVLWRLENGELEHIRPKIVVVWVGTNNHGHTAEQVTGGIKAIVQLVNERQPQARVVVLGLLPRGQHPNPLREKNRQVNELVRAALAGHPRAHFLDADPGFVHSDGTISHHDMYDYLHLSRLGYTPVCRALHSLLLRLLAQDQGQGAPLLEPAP
pPAFAH FP inh: pPAFAH (human) enzyme inhibition; Q13093; recombinant pPAFAH, FP-rhodamine probe fluorescence polarization; inhibition, % at 3.39 µM; actives 1.5% (n = 330,000); AID 463082;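 active means inhibition above the mean inhibition across the screen plus 3 SD, cut at about 25% in these data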;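 further: inhibitors block binding of the rhodamine activity-based probe so polarization drops; 0% = enzyme with DMSO and 100% = wells lacking pPAFAH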
PAFAH1B2 inh: inhibitors of human PAFAH1B2; recombinant PAFAH1B2, FP-rhodamine activity probe, fluorescence polarization; inhibition, % at 3.39 µM; actives 1.2% (n = 340,000); P68402;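 active means inhibition above the mean of all tested compounds plus 3 SD, cut at about 24% in these data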;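 further: 0% = enzyme with DMSO and 100% = wells lacking PAFAH1B2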
Target sequence (P68402 whole entry, looked up): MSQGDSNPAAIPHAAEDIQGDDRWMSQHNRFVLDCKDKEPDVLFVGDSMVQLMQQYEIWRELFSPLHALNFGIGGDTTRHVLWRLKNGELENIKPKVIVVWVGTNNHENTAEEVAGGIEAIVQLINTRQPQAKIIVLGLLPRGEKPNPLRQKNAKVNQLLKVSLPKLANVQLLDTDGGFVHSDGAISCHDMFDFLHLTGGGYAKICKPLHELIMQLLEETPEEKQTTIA
IMP-1 inhibitor: inhibitors of Pseudomonas aeruginosa IMP-1 metallo-beta-lactamase; purified IMP-1, nitrocefin hydrolysis, epi-absorbance fluorescence; inhibition, % at 5.6 µM; actives 0.45% (n = 290,000); AID 1556;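 active means inhibition above the mean plus 3 SD of all compounds in the same screening run, cut at about 4.5% in these data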;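 further: 0% = IMP-1 with DMSO and 100% = DMSO wells lacking enzyme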
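System: purified IMP-1 / Input: IMP-1 dispensed at 0.2 nM / Medium: 50 mM HEPES pH 7.1, 50 µM ZnSO4, 0.05% Brij 35 / Timing: 15 min enzyme–compound preincubation, then 25 min nitrocefin reaction, 25 °C / Technique: plate fluorescence quenching by hydrolysis product, ex 480/em 530 nm / Repeats: singlicate testing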
VIM-2 inh: inhibitors of Pseudomonas aeruginosa VIM-2 metallo-beta-lactamase; purified VIM-2, nitrocefin hydrolysis, epi-absorbance fluorescence; inhibition, % at 5.6 µM; actives 0.89% (n = 290,000); AID 1527;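 active means inhibition above the mean of all tested compounds plus 3 SD, cutoff set per screening run, cut at about 7.5% in these data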;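 further: red hydrolysis product quenches plate fluorescence so inhibitors raise well fluorescence; 0% = enzyme with DMSO and 100% = DMSO without enzyme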
The depositor's hits bear a star; / = not tested or not shown; ! = not active in a repeat.

SMILES	PAFAH2 FP inh	PAFAH1B3 FP inh	pPAFAH FP inh	PAFAH1B2 inh	IMP-1 inhibitor	VIM-2 inh
CCOc1cc(/C=C(/NC(C)=O)C(=O)O)cc(Cl)c1OCc1ccc(Br)cc1	10	4	31*	6	-2	-2
COc1ccc2c(c1)O/C(=C\c1ccccc1C)C2=O	-8	4	27*	2	-2	-3
O=S(=O)(c1ccc(Br)cc1)N1CCN=C1SCc1cccnc1	3	4	-5	25*	-3	-4
O=C(CCC(=O)N1CCSc2ccccc21)NCc1ccc(Cl)cc1	9	-3	0	25*	-1	-3
O=C(COC(=O)C12CC3CC(CC(C3)C1)C2)Nc1ccc2[nH]c(=O)[nH]c2c1	-1	-3	1	10	-2	-2
CC(=O)N(\C=C/C=C/C=C1\Sc2ccccc2C1=O)c1ccccc1	-93	-78	30*	-43	-1	-1
CS(=O)(=O)c1ccc2c(c1)sc1nc(=O)c(/C=C3/C=CC(=O)C(O)=C3)c(N)n12	58*	28*	20	53*	-4	-4
O=S(=O)(c1ccc(-c2n[nH]c(=S)o2)cc1)N1CCCC1	9	-3	2	4	-4	-4
COc1ccccc1N1CCN(CCN2C(=O)CC(=C3c4ccccc4-c4ccccc43)C2=O)CC1	/	/	29*	/	0	-2
CCCCn1c(-c2ccc([N+](=O)[O-])cc2)n[nH]c1=S	2	3	-4	2	-2	13*
CC1CN(C(=O)CCC(=O)NCc2ccc(Cl)cc2)c2ccccc2S1 (configuration not stated)	-8	5	1	12	-2	-3
O=C1NC[C@H](c2ccccc2)OC(=O)[C@H](Cc2ccc(F)cc2)C/C=C\C[C@H]1CC(=O)N(CCO)Cc1ccccc1	-6	12	12	51*	/	/
COc1ccc(-c2cc(=O)c3c(OC)c(OC)c(OC)c(OC)c3o2)cc1OC	7	8	7	2	-1	10*!
Clc1ccc(OCCSc2ncccn2)c2ccccc12	-1	-3	6	-3	-2	-2
O=C(Cc1cccc(C(F)(F)F)c1)NCc1ccc(Cl)cc1	-2	7	-1	5	-3	-2
CSCC[C@H](N)C(=O)N1CCC(C(=O)N[C@@H](C)C(=O)NCc2ccc(F)cc2)CC1	4	7	-5	5	-2	-3
COCCNC(=O)c1onc(CSc2ccc(Cl)cc2)c1C(=O)O	10	6	4	28*	-1	-3
CCOC(=O)C1CCCN(C(=O)Cc2c(C(=O)O)[nH]c3ccccc23)C1 (configuration not stated)	5	8	9	34*	-2	-1
Cc1ccc(-n2nnnc2SCCNS(=O)(=O)c2ccccc2)cc1C	6	6	29*	-3	1	-2
COc1cccc(-c2nc3ccc(C(=O)NC(C)Cc4cccnc4)cc3o2)c1 (configuration not stated)	3	10	2	7	-2	-3
COc1ccc(NS(=O)(=O)c2ccc(C(=O)NCC3(N4CCOCC4)CCCCC3)cc2)cc1	4	2	31*	9	/	/
O=C(COC(=O)c1ccc(Cl)c(Cl)c1)NC1CCCC1	58*	9	34*	5	-4	-2
CCn1c2ccccc2c2nnc(SCCN3CCOCC3)nc21	-7	2	-6	-2	0	3
COc1ccc(Br)cc1/C=N/N1C(=O)CSC1=S	-5	7	20	4	17*	-1
Nc1nc2c(c(=O)[nH]1)C(c1ccccc1)C1=C(N2)c2ccccc2C1=O (configuration not stated)	18	-5	8	3	0	3
SMILES	PAFAH2 FP inh	PAFAH1B3 FP inh	pPAFAH FP inh	PAFAH1B2 inh	IMP-1 inhibitor	VIM-2 inh
Cc1ccc2nc(SCC(=O)NCCCN3CCCC3=O)[nH]c2c1	-1	4	8	12	/	/
Cc1nc2c(C(=O)NCc3ccc4c(c3)OCO4)c[nH]n2c(=O)c1Cl	7	13	21	4	-1	0
O=C(O)c1ccc(N2C(=O)c3cccc4cccc(c34)C2=O)cc1	-3	-3	/	1	-1	-1
CC(=O)c1cccc(Nc2cc(C)nc3c(C)cc(C)cc23)c1	8	14	4	6	-3	10*
O=C(NNC(=O)C12CC3CC(CC(Cl)(C3)C1)C2)c1csc(N2CCOCC2)n1	11	3	0	33*	-2	-2
COc1ccc(NC(=O)CN2CCN(CC(=O)Nc3ccc(F)cc3F)CC2)cc1	-1	-1	/	1	-3	-5
Oc1ccc(C[C@@H]2CNCCN2CCc2cccc(F)c2)cc1	3	-7	-3	3	/	/
CCOc1ccc(CCNC(=O)Cc2ccc(NC3=NC4CS(=O)(=O)CC4S3)cc2)cc1 (configuration not stated)	-8	-6	-5	3	-1	1
COc1ccc(OC)c2sc(N(CCN(C)C)C(=O)/C=C/c3cccs3)nc12	13	11	-2	6	11*	5
CCCCC(CC)CNS(=O)(=O)c1ccc2c(c1)CCN2C(=O)CCC(=O)O (configuration not stated)	-3	9	32*	16	-1	-1
O=C(CCNS(=O)(=O)c1ccccc1)OCC(=O)c1ccc(F)cc1	8	-3	34*	7	/	/
CC1CCN(S(=O)(=O)c2ccc(NC(=O)C3CSC4(C)CCC(=O)N34)cc2)CC1 (configuration not stated)	2	10	10	16	/	/
Cc1cc2ncn(S(=O)(=O)N3CCCCC3)c2cc1C	-8	1	6	25*	-2	-1
O=C(O)CN1C(=O)/C(=C\c2cccc(OCc3ccc(Cl)cc3Cl)c2)SC1=S	25	1	/	25*	1	1
COc1cccc(NC(=O)CN2CCN(C(=O)c3ccco3)CC2)c1	-2	1	3	2	-4	0
CC(=O)Oc1cc(C(=O)OCC(=O)N2CCc3ccccc3C2)cc(OC(C)=O)c1OC(C)=O	36*	7	33*	12	/	/
Cc1ccc(S(=O)(=O)Cc2ccc(C(=O)N3CCCC3)o2)cc1	5	-6	-7	1	3	1
C[C@@H]1C=C(C(=O)NCc2nc3ccccc3[nH]2)O[C@H](OCc2ccc(CO)cc2)C1	7	-2	-4	4	/	/
O=C(CNC(=O)c1cccc(-n2cnnn2)c1)Nc1ccc(F)c(F)c1	-4	9	-3	3	/	/
COc1ccc(Cl)cc1NC(=O)Cn1c(C)csc1=O	3	-4	5	-4	/	/
Cc1ncc(CO)c2c1Oc1nc(-c3ccccc3)nc(SCC(=O)N3CCOCC3)c1C2	0	3	-2	2	32*	3
CN(C)c1nc(OCCNC(=O)Nc2ccc(Cl)cc2)nc(N(C)C)n1	-2	7	25*	4	-2	0
